Test results reported in PMC4734807 (International Journal of Nanomedicine, 2016).

Columns and labels:
[1] = system: HepG2 cells; experiment: Cell apoptosis, Annexin V-FITC/PI flow cytometry; format: cell-based, human; settings: 24 hours
Method in brief: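 HepG2 cells grown in high-glucose DMEM with 10% FBS and 1% antibiotics at 37°C, 5% CO2. Seeded at 2×10^5 cells/mL and incubated 24 h. Then exposed 24 h to nanoparticle suspension or drug solution at 1.2, 5 and 20 μg/mL RBG-equivalent, with 5-fluorouracil 20 μg/mL as control. Cells washed in cold PBS and stained with Annexin V-FITC/PI in binding buffer, 15 min at room temperature, then read by flow cytometry.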

[2] = LD50; parameters: species or system mice; settings: male, Kunming, mouse, in vivo, iv
[3] = In vivo RBG concentrations in plasma and organs, liver-targeting indexes; parameters: species or system Kunming mice; settings: for AUC: iv
Method in brief: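 Male Kunming mice, 6 weeks, about 20.9 g, fasted overnight. Single tail-vein dose of 2 mg/kg RBG-equivalent, given as sonicated nanoparticle suspension or as solution, both in 20% PEG400/saline. Ten mice per group sampled at 0.08–24 h: cardiac blood, liver, heart, spleen, lung and kidney. RBG measured by RP-HPLC. AUC0–24 h by trapezoid method. Re is the AUC ratio of formulation to solution; Te is the liver AUC over the non-target organ AUC.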

[4] = In vivo therapeutic effect in HCa-F solid tumor-bearing mice; settings: male, mouse, tumor, intravenous, 2 mg/kg
Method in brief: (§1)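 Male mice, 6 weeks, implanted subcutaneously in the right axilla with washed HCa-F ascites cells (2.0–2.3×10^7 cells/mL, 0.01 mL/g). At a longest tumour diameter of about 14–16 mm, mice randomised to six groups of eight. Dosing 2 mg/kg RBG-equivalent (5-fluorouracil 2 mg/kg) by tail vein, daily for 7 days, in 20% PEG400/saline vehicle. Volume V=a²×b/2 measured before and after dosing. Tumours weighed; IR from mean weights versus vehicle control. Tumour RBG measured in saline homogenates.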

[5] = system: HCa-F cells; experiment: as above; settings: for IR (tumor growth inhibition rate) / Number of natural deaths / Tumor weight / Volume growth (incremental tumor volume): 2 mg/kg iv once per day for 7 days; for IR (tumor growth inhibition rate): by tumor weight; for Number of natural deaths: eight mice per group; for Tumor weight / Volume growth (incremental tumor volume): n=8
Method in brief: as §1

[6] = In vitro drug release; format: physicochemical; settings: raw RBG
[7] = system: various malignant tumors, such as human hepatocellular carcinoma cells (Bel7402) and human cervical carcinoma cells (HeLa); settings: e.g. Bel7402, HeLa; cited from earlier work

C[C@]12CC[C@H](O)C[C@H]1CC[C@@H]1[C@@H]2CC[C@]2(C)[C@@H](c3ccc(=O)oc3)C[C@H]3O[C@]132 [RS, Resibufogenin]
Cell ratio, apoptotic cells ([1]; 1.2 μg/mL): 21.8±1.5% | Cell ratio, necrotic cells ([1]; 1.2 μg/mL): 1.6±0.8% | Cell ratio, survival cells ([1]; 1.2 μg/mL): 76.6±2.2% | Cell ratio, apoptotic cells ([1]; 5 μg/mL): 33.6±1.6 % | Cell ratio, necrotic cells ([1]; 5 μg/mL): 0.6±0.5% | Cell ratio, survival cells ([1]; 5 μg/mL): 65.8±2.7% | Cell ratio, apoptotic cells ([1]; 20 μg/mL): 45.4±1.7 % | Cell ratio, necrotic cells ([1]; 20 μg/mL): 0.4±0.4% | Cell ratio, survival cells ([1]; 20 μg/mL): 54.2±1.9% | LD50 [2]: 18.9 mg/kg | Te (targeting efficiency), liver versus heart ([3]; AUC liver / AUC heart): 0.6 | Te (targeting efficiency), liver versus kidney ([3]; AUC liver / AUC kidney): 0.8 | Te (targeting efficiency), liver versus lung ([3]; AUC liver / AUC lung): 0.8 | Te (targeting efficiency), liver versus spleen ([3]; AUC liver / AUC spleen): 1.0 | Te (targeting efficiency), overall statement ([3]; liver versus plasma and other organs): < 1 | AUC ([3]; male, Kunming, mouse, heart, 2 mg/kg): 3700 ± 900 ng·h/mL | AUC ([3]; male, Kunming, mouse, kidney, 2 mg/kg): 2700 ± 1000 ng·h/mL | AUC ([3]; male, Kunming, mouse, liver, 2 mg/kg): 2100 ± 900 ng·h/mL | Kp ([3]; male, Kunming, mouse, liver/plasma, intravenous, 2 mg/kg): 0.1 | AUC ([3]; male, Kunming, mouse, lung, 2 mg/kg): 2500 ± 800 ng·h/mL | AUC ([3]; male, Kunming, mouse, plasma, 2 mg/kg): 18600 ± 2100 ng·h/mL | AUC ([3]; male, Kunming, mouse, spleen, 2 mg/kg): 2200 ± 600 ng·h/mL | Retention (slow release) time of RBG in liver ([3]; mice, iv 2 mg/kg RBG): 1 h | concentration at 7 days [4]: 50 ± 20 ng/g | IR (tumor growth inhibition rate) [5]: 31.60% | Number of natural deaths [5]: 2 | Tumor weight [5]: 3.55 ± 0.71 g | Volume growth (incremental tumor volume) [5]: 3.16±0.78 cm^3 | MRBG in tumor ([5]; after 7 days of administration, n=6): 0.19 ± 0.08 µg

C[C@]12CC[C@H](O)C[C@H]1CC[C@@H]1[C@@H]2CC[C@]2(C)[C@@H](c3ccc(=O)oc3)C[C@H]3O[C@]132 [RBG, Resibufogenin]
Release in the first 2 days [6]: 98.78% | IC50 [7]: 1 to 50 nM

O=c1[nH]cc(F)c(=O)[nH]1 [FS, 5-fluorouracil]
Cell ratio, apoptotic cells ([1]; 20 μg/mL): 14.2±1.2% | Cell ratio, necrotic cells ([1]; 20 μg/mL): 22.3±1.6% | Cell ratio, survival cells ([1]; 20 μg/mL): 63.5±2.0% | IR (tumor growth inhibition rate) [5]: 37.19% | Number of natural deaths [5]: 1 | Tumor weight [5]: 3.26 ± 0.74 g | Volume growth (incremental tumor volume) [5]: 3.05±0.72 ^* cm^3
